# ChEMBL document CHEMBL3580617, “Discovery of Benzimidazole CYP11B2 Inhibitors with in Vivo Activity in Rhesus Monkeys” (ACS Med Chem Lett, 2015)
# Activity calls are given as the source filed them. No cut-off for these calls is given here.
# Tests used:
# Rhesus monkey [1] = assay: In-vivo inhibition of CYP11B1 in low sodium diet fed rhesus monkey at free plasma concentration up to 27 nM dosed at 0.01 to 0.3 mg/kg, iv followed by 0.3 mg/kg ACTH dosing and measured 90 mins post ACTH administration by UPLC coupled with tandem mass spectrometry; type: functional, organism-based; conditions: Macaca mulatta
# Outline: (§1)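 Anesthetized rhesus monkeys were given i.v. doses from 0.001 to 0.3 mg/kg. Plasma aldosterone and 11-deoxycortisol were quantified by LC-MS at time points up to 180 min postdose, and AUCs were determined for each. Plasma drug was measured at 90 min postdose. Free (unbound) concentrations were calculated from the measured fraction unbound in rhesus plasma.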
# [2] = Inhibition of rhesus monkey CYP11B1; parameters: species or system Macaca mulatta
# Rhesus monkey [3] = assay: Reduction in aldosterone levels in low sodium diet fed rhesus monkey at 0.01 mg/kg, iv followed by 0.3 mg/kg ACTH dosing and measured 30 mins to 180 mins post ACTH administration by UPLC coupled with tandem mass spectrometry; type: functional, Macaca mulatta; outline: as §1
# [4] = biological target: Sodium channel protein type 5 subunit alpha (Homo sapiens, UniProt Q14524); assay: Block of Nav1.5 ion channel in functional assay (unknown origin)
# Chain of Sodium channel protein type 5 subunit alpha (Q14524 whole entry): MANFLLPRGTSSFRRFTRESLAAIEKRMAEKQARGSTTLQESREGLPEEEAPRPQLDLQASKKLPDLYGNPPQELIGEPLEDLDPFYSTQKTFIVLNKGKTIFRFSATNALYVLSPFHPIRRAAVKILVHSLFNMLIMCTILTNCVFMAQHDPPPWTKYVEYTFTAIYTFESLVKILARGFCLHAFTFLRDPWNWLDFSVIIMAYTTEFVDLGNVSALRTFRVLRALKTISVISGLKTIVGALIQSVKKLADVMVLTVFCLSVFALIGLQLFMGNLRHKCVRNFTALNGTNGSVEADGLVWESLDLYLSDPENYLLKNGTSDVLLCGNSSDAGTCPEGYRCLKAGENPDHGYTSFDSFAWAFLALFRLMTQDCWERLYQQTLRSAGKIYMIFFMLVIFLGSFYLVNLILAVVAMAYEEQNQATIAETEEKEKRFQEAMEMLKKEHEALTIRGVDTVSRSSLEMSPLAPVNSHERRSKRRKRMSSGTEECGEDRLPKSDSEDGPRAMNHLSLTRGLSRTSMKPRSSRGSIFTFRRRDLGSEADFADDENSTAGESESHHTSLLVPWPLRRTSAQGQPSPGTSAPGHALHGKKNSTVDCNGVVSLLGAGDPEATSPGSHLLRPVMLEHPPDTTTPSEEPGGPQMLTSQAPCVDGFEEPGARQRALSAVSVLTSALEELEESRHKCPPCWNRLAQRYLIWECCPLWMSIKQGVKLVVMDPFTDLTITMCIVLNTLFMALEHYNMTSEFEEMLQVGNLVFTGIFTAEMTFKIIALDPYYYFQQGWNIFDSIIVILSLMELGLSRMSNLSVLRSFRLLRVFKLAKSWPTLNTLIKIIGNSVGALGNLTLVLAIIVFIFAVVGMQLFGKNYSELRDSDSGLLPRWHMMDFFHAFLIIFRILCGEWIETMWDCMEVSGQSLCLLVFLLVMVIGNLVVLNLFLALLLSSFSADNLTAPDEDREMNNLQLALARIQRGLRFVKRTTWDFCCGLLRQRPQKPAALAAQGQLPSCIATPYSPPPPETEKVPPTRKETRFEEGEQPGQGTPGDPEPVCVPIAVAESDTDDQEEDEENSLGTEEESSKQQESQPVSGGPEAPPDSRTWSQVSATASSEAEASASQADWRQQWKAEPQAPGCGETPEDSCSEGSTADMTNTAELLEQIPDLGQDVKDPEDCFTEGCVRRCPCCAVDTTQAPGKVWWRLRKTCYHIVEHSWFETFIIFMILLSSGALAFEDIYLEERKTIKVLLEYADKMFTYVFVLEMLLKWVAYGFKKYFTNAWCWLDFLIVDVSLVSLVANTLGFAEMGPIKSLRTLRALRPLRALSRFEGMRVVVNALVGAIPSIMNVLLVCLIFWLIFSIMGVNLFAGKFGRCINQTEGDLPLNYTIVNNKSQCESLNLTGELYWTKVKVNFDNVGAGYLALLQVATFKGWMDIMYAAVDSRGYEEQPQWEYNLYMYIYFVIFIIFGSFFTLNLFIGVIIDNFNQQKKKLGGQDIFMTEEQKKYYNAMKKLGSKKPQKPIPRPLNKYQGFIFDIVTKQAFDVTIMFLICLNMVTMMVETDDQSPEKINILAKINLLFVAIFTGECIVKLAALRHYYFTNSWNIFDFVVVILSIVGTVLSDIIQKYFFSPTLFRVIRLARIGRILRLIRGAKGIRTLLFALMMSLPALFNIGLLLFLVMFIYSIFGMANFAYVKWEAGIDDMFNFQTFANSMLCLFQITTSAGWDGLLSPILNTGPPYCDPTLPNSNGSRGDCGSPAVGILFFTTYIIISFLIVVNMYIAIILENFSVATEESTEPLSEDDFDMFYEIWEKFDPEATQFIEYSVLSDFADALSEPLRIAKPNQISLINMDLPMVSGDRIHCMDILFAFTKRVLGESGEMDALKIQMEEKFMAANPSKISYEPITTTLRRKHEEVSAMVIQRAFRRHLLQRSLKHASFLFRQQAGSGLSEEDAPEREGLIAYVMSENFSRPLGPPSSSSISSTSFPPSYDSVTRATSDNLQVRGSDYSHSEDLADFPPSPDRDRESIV
Compound,inhibition (Rhesus monkey [1]),IC50 [2],inhibition (INH) (Rhesus monkey [3]),IC50 [4]
CC(C)(O)c1cncc(-c2nc3ccc(F)cc3n2C2CC2)c1 [MSD-CYP11B2],inactive,41 nM,62%,–
Fc1cncc(-c2nc3cc(F)c(F)cc3n2C2CC2)c1,–,–,–,> 30000 nM
